Data set [1] concerns Mus musculus. Nature of the data set: Anxiolytic-like activity in Albino Swiss (CD-1) mouse at 30 mg/kg, ip by four plate test. Format: functional, organism-based. In short, it runs like this: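 Male CD-1 mice were dosed i.p. 60 min before test. After 15 s habituation on a four-plate floor, a 60 s test followed. Each plate-to-plate crossing triggered a 0.8 mA, 0.5 s shock. The number of punished crossings was counted. Analysis by one-way ANOVA with Dunnett.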

The subject of data set [2] is Mus musculus. Description: Anticonvulsant activity in Albino Swiss (CD-1) mouse assessed as tonic seizures at 100 mg/kg, ip measured after 0.2 secs by maximal electroshock seizure test. The settings on record: time 0.2 sec, 5.556e-05 h. Format: functional. The method in brief:
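Male CD-1 mice (18–22 g), dosed i.p. 60 min before test. A 25 mA, 0.2 s stimulus was given via auricular electrodes. Endpoint was tonic hind limb extension, expressed as % of mice with extension per group; n = 6.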
(In general: The maximal electroshock test induces tonic seizures with an electrical stimulus.)

Data set [3] has as its system Mus musculus. Description: Antidepressant activity in CD-1 mouse assessed as reduction in immobility time at 30 mg/kg, ip measured for last 4 mins of 6 mins test by forced swim test. Format: functional, organism-based. In short, it runs like this: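 Male CD-1 mice, dosed i.p. 60 min before test. Mice were placed singly in cylinders with 10 cm water at 23–25 °C. Immobility (passive floating) was scored during the final 4 min of a 6-min session. Analysis by one-way ANOVA with Dunnett versus vehicle.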

The nature of data set [4]: Effect on locomotor activity in Albino Swiss (CD-1) mouse at 30 mg/kg, ip. Format: ADME, organism-based. The settings on record: in vivo. The method in brief:
(§1)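 Male CD-1 mice were habituated to activity cages for 15 min, then dosed i.p. 60 min before test. Light-beam crossings were counted over 30 min in 6-min bins (0–30 min). Analysis by repeated measures ANOVA with Bonferroni.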

The test system of data set [5] is Mus musculus. Nature of the data set: Anticonvulsant activity in Albino Swiss (CD-1) mouse model of pilocarpine-induced status epilepticus assessed as reduction in latency to occurrence of status epilepticus at 100 mg/kg, […]. Type of data set: functional, organism-based.
The next data set concerns the target T1, GABA transporter 4 (Mus musculus, UniProt P31650).
T1 sequence (P31650 whole entry): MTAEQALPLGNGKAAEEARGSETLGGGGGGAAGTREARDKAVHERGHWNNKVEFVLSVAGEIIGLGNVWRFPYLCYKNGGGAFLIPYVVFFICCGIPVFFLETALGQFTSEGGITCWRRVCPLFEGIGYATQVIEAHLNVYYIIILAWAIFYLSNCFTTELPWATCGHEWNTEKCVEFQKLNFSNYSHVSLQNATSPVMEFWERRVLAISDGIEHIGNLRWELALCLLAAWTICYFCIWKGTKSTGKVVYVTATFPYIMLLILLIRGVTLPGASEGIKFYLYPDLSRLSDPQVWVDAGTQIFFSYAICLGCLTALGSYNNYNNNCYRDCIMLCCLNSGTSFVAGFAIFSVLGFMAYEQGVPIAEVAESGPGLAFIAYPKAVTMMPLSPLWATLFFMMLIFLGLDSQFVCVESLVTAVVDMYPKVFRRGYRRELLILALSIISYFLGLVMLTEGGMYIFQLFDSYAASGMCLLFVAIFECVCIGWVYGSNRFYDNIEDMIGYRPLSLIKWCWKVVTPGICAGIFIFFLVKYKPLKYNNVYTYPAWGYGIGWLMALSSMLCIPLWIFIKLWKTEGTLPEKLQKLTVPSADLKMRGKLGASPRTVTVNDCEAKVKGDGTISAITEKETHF
Nature of the data set: Inhibition of mouse GAT4 expressed in human HEK293 cell line assessed as inhibition of [3H]GABA uptake measured after 40 mins by […]. Format: cell-based.

Data set [6] deals with T2, Sodium- and chloride-dependent GABA transporter 1 (Mus musculus, UniProt P31648). Description: Inhibition of mouse GAT1 expressed in human HEK293 cell line assessed as inhibition of [3H]GABA uptake measured after 40 mins by […]. Format: cell-based.
Data set [7] deals with Mus musculus. Description: Anticonvulsant activity in CD-1 mouse assessed as elevation of seizure threshold at 100 mg/kg, ip measured by electroconvulsive threshold test relative to control. Type of data set: functional.
A short description of data set [8]: Hepatotoxicity in human HepG2 cells at 50 uM incubated for 72 hrs by MTS assay. Type of data set: cell-based. The settings on record: hepg2, 72 h. The method in brief: (§2)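 Cells (HEK-293 or HepG2) were seeded at 0.7×10^4 per well and grown at 37 °C, 5% CO₂. Compounds at 0.1–100 µM were added in quadruplicate for 72 h, with 1% DMSO in medium as control. Viability was read by MTS absorbance at 492 nm. Analysis by one-way ANOVA with Bonferroni.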

Data set [9] relates to Mus musculus. Description: Anxiolytic-like activity in Albino Swiss (CD-1) mouse assessed as increase in time spent in open arm at 30 mg/kg, ip measured for 5 mins by elevated plus maze test. Type of data set: functional, organism-based. The method in brief:
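Male CD-1 mice were dosed i.p. 60 min before test. Each was placed in the centre of the plus maze facing a closed arm and video-recorded for 5 min. Measures were time in open arms and % open-arm entries of all entries. Analysis by one-way ANOVA with Dunnett; n = 7–10.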

A short description of data set [10]: Hepatotoxicity in human HepG2 cells at 100 uM incubated for 72 hrs by MTS assay. Format: cell-based. The settings on record: hepg2, 72 h. The method in brief:
as §2

Data set [11] addresses Sodium- and chloride-dependent GABA transporter 1 (Mus musculus) (UniProt P31648). Description: Residual NO711 binding to mouse GAT1 expressed in human HEK293 cell line at 100 uM by MS binding assay relative to control.
Another data set has as its system HEK293. Nature of the data set: Cytotoxicity in human HEK293 cells assessed as reduction in cell viability at 1 uM incubated for 72 hrs by MTS assay. Format: cell-based. The settings on record: hek293, 72 h. The method in brief: as §2
(In general: Tetrazolium assays rely on reduction of a dye to a coloured formazan, in cell work by metabolically active cells.)

Data set [12] has as its system Mus musculus. Nature of the data set: Antinociceptive activity in Albino Swiss (CD-1) mouse model of formalin-induced paw edema assessed as reduction in duration of nocifensive response by measuring licking/biting time at 30 mg/kg, ip pre-treated for 30 mins followed by formalin-stimulation and measured up to 5 mins. Format: functional, organism-based.
Data set [13] concerns Mus musculus. Nature of the data set: Antinociceptive activity in Albino Swiss (CD-1) mouse model of formalin-induced paw edema at 30 mg/kg, ip pre-treated for 30 mins followed by formalin-stimulation and measured for 15 to 30 mins by formalin test.
The test system of data set [14] is Mus musculus. Nature of the data set: Antidepressant-like activity in C57BL/6J mouse assessed as decrease in immobility time at 30 mg/kg, ip measured during last 4 mins of 6 mins test by tail suspension test.
Data set [15] is described as follows: Hepatotoxicity in human HepG2 cells at 25 uM incubated for 72 hrs by MTS assay. Type of data set: cell-based. The settings on record: hepg2, 72 h. In short, it runs like this: as §2
A further data set concerns the target T3, GABA transporter 2 (Mus musculus, UniProt P31651).
T3 sequence (P31651 whole entry): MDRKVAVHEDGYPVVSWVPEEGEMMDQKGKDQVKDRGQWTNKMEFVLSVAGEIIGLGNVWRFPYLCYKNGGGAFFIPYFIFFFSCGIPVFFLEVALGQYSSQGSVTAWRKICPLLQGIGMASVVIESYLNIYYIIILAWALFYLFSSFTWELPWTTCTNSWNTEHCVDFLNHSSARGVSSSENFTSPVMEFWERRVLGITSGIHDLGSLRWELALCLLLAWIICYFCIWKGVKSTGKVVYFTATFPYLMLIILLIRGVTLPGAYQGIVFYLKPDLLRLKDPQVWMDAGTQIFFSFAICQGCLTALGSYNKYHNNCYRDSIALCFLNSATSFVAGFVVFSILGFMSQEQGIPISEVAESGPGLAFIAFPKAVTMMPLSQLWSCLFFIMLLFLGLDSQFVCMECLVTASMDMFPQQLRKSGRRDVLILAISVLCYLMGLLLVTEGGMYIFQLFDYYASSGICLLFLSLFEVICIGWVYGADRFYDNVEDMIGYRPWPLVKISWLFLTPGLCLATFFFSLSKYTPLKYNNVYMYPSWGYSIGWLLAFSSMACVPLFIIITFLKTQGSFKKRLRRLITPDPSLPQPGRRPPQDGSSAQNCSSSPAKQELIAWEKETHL
Nature of the data set: Inhibition of mouse GAT2 expressed in human HEK293 cell line assessed as inhibition of [3H]GABA uptake measured after 40 mins by […]. Type of data set: cell-based.

In data set [16] the test system is Mus musculus. Description: Anticonvulsive activity in Albino Swiss (CD-1) mouse assessed as protection against pentylenetetrazole-induced seizure at 100 mg/kg, ip administered 60 mins prior to pentylenetetrazole challenge and measured for 30 mins. Format: functional, organism-based. The method in brief:
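Male CD-1 mice were given test compound or vehicle i.p. and 60 min later PTZ 100 mg/kg s.c. Mice were observed singly for 30 min, recording latency to first seizure episode and number of seizure episodes. Analysis by one-way ANOVA with Dunnett; n = 10–12.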

Data set [17] can be described thus: Effect on locomotor activity in Albino Swiss (CD-1) mouse at 30 mg/kg, ip after 24 to 30 mins. Format: ADME, organism-based. The settings on record: in vivo, time 24-30 min. In short, it runs like this: as §1
The test system of data set [18] is Mus musculus. Description: Antidepressant activity in Albino Swiss (CD-1) mouse assessed as reduction in immobility time at 8 mg/kg, ip measured for last 4 mins of 6 mins test by forced swim test relative to control. Type of data set: functional.
Data set [19] has as its target T2, Sodium- and chloride-dependent GABA transporter 1. Nature of the data set: Inhibition of NO711 binding to mouse GAT1 expressed in human HEK293 cell line by MS binding assay.
For data set [20], the system named is Mus musculus. Nature of the data set: Antidepressant activity in Albino Swiss (CD-1) mouse assessed as reduction in immobility time at 30 mg/kg, ip measured for last 4 mins of 6 mins test by forced swim test relative to control. Format: functional. On the set-up: scale not given: the % may be the effect or the level left.

Calls of active or inactive are those of the source.

What is called IC50 is the concentration needed to halve the response being measured. For orientation: residual activity means the signal under treatment as a percentage of the control signal. By pKi is commonly meant −log10 of the Ki, conventionally taken in molar units.

In the case of `Cc1ccc(CNC(=O)C(CCO)N(C)CCC=C2c3ccccc3CCc3ccccc32)cc1` (centres undefined), the outcome in the data set on Mus musculus [1] and in the data set with Mus musculus [9] was inactive. Besides, the Activity with Mus musculus [2] is on record as 83%; in [4], “Non-Toxic”; in the data set with Mus musculus [7], 90%; in data set [8], “Toxic”; in [10], “Toxic”; in the data set on HEK293, “Non-Toxic”. Further, in [15], the Activity result is “Non-Toxic”. For the same compound, the result with Mus musculus [3], with Mus musculus [5], in the data set on Mus musculus [12], in the data set on Mus musculus [13] and with Mus musculus [14] was Active. Also, the IC50 is 10.7 µM at GABA transporter 4, 14.1 µM in [6] and 4.57 µM on GABA transporter 2. The residual activity in [11] was 53%.

Turning to `CN(CCC=C1c2ccccc2C=Cc2ccccc21)C(CCO)C(=O)NCc1ccccc1` (centres undefined), the result in the data set on Mus musculus [1], with Mus musculus [16], with Mus musculus [5] and in the data set with Mus musculus [9] was inactive. In addition, the Activity with Mus musculus [2] was 83%; in data set [17], “Non-Toxic”; in the data set on Mus musculus [7], 43%; in data set [8], “Toxic”; in [10], “Toxic”; in the data set with Mus musculus [18], “Dose-Dependent Effect”. For the same compound, the Activity result (in the data set on HEK293; in [15]) was “Non-Toxic” in each case. Besides, the IC50 at GABA transporter 4 is 9.55 µM; in data set [6], 21.9 µM; on GABA transporter 2 it was 15.5 µM. Besides, in data set [11], the residual activity is 75%. For the same compound, the result in the data set on Mus musculus [13] and in the data set with Mus musculus [14] was Active.

Compound `Cc1ccsc1C(=CCCN1CCC[C@@H](C(=O)O)C1)c1sccc1C` [TIAGABINE] gave a pKi in data set [19] of 7.43. Moreover, the results for the Activity with Mus musculus [20] and with Mus musculus [18] were 97.4% and 59%, respectively.

The values are drawn from ChEMBL document CHEMBL4837220, “Development of tricyclic N-benzyl-4-hydroxybutanamide derivatives as inhibitors of GABA transporters mGAT1-4 with anticonvulsant, antinociceptive, and antidepressant activity” (Eur J Med Chem, 2021).
